These results are taken from ChEMBL document CHEMBL3124890, “SAR studies on trisubstituted benzimidazoles as inhibitors of Mtb FtsZ for the development of novel antitubercular agents” (J Med Chem, 2013).

For experiment [1], the system named is Mycobacterium tuberculosis. The experiment in a line: […]. The experiment is classed as functional, TN587. Put shortly:
(§1)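 Strains were grown at 37 °C in 7H9 Middlebrook broth with 10% OADC, 0.05% Tween and 0.2% glycerol. Compounds were dissolved in DMSO and serially diluted 2-fold, then bacteria were added. Plates were incubated 6 days at 37 °C, then 24 h more with Alamar Blue. MIC was the lowest concentration (μg/mL) that prevented the colour change. Run in triplicate.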

For experiment [2], the system named is Mycobacterium tuberculosis. The experiment in a line: […]. The experiment is classed as functional, NHN382. Put shortly:
as §1

Converted amounts (≈) assume the structure as drawn.

In general, MIC refers to the smallest concentration in the dilution series that meets the test's criterion for growth inhibition. On to `CCCCOC(=O)Nc1cc2nc(C3CCCCC3)[nH]c2cc1N(CC)CC`, for which the MIC in experiment [1] and in experiment [2] was 1.25 µg/mL (≈ 3.23 µM) in each case.

For the compound `CCCCOC(=O)Nc1cc2nc(C3CCCCC3)[nH]c2cc1N(C)C`, the MIC is 0.13 µg/mL (≈ 0.363 µM) in experiment [1] and 0.06 µg/mL (≈ 0.167 µM) in experiment [2].

As for `CCc1ccc(C(=O)Nc2cc3nc(C4CCCCC4)[nH]c3cc2N(C)C)cc1`, the MIC in experiment [1] and in experiment [2] was 0.16 µg/mL (≈ 0.41 µM) in each case.

In the case of `NNC(=O)c1ccncc1` [ISONIAZID], the minimum inhibitory concentration (MIC) in experiment [1] and in experiment [2] was 0.25 µg/mL (≈ 1.82 µM) each time.
